Publication PMC5629310 (Journal of Arthropod-Borne Diseases, 2017)
Where two headings read alike, the source gives them in different places.

Key:
[1] = system: Leishmania major promastigotes (vaccine strain MRHO/IR/75/ER); experiment: Antileishmanial activity against Leishmania major promastigotes; type: cell-based; conditions: for IC50: Leishmania major, 24 h, read-out: Anti-promastigote activity IC50
[2] = system: mouse peritoneal macrophages; experiment: Toxicity against macrophages; type: cell-based; conditions: CC50 macrophages / IC50 promastigotes
Procedure, shortened: (§1)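 BALB/c peritoneal macrophages, collected by PBS lavage, were kept in RPMI 1640 with 10% heat-inactivated FBS, 2mM glutamine and penicillin/streptomycin. Cells were seeded at 2×10^5/well and allowed to adhere. Medium was replaced with a graded series of test compound for 24 h at 37 °C, 5% CO2, with a DMSO negative control. Viability was read by MTT. Two independent experiments were run in triplicate, and CC50 was taken by linear regression.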

[3] = Toxicity against macrophages; type: cell-based, mouse; conditions: BALB/c, mouse, mouse peritoneal macrophages
Procedure, shortened: as §1

[4] = system: amastigote form of L. major in murine peritoneal macrophages; conditions: previous compounds 1a-b; result in words; ref Tahghighi et al. 2013; cited from earlier work
[5] = system: Leishmania major promastigotes (vaccine strain MRHO/IR/75/ER); conditions: read-out: Anti-promastigote activity IC50; L. major promastigotes; previous compounds 1a-b; ref Tahghighi et al. 2013; cited from earlier work
[6] = system: mouse peritoneal macrophages; conditions: read-out: Cytotoxicity CC50, previous compounds 1a-b, ref Tahghighi et al. 2013; cited from earlier work

| Compound | IC50 [1] [µM] | SI (selectivity index CC50/IC50) [2] | CC50 at 24 h [3] [µM] | Number of intracellular amastigotes per macrophage, percentage of macrophage infectivity and infectivity index compared with control group [4] | IC50 [5] [µM] | CC50 [6] [µM] | fold more potent than 5-nitrofuran counterpart 1a ([1]; promastigote IC50, 1b versus 1a) [fold] |
| --- | --- | --- | --- | --- | --- | --- | --- |
| OC(Cn1cncn1)(Cn1cncn1)c1ccc(F)cc1F [Fluconazole, reference compound] | 941.1 ± 4.98 | – | – | – | – | – | – |
| O=[N+]([O-])c1ccc(-c2nnc(N3CCC(O)CC3)s2)s1 [Compound 5b, 1-(5-(5-nitrothiophen-2-yl)-1,3,4-thiadiazol-2-yl)piperidin-4-ol] | 27 ± 0.12 | 2.35 | 63.6 | – | – | – | – |
| O=[N+]([O-])c1ccc(-c2nnc(NCCCO)s2)o1 [Compound 1a, 3-(5-(5-nitrofuran-2-yl)-1,3,4-thiadiazol-2-ylamino) propan-1-ol] | – | – | – | decreased | 18 ± 0.2 | 62.3 | – |
| O=[N+]([O-])c1ccc(-c2nnc(N3CCC(O)CC3)s2)o1 [Compound 5a, 1-(5-(5-nitrofuran-2-yl)-1,3,4-thiadiazol-2-yl)piperidin-4-ol] | 68.9 ± 0.107 | 1.14 | 78.5 | – | – | – | – |
| O=[N+]([O-])c1ccc(-c2nnc(NCCCO)s2)s1 [Compound 1b, 3-(5-(5-nitrothiophen-2-yl)-1,3,4-thiadiazol-2-ylamino) propan-1-ol] | – | – | – | decreased | 3 ± 0.41 | 42.2 | 6 |
